Source: PubChem BioAssay
B2AR ag: human beta-2 adrenergic receptor agonism by FAP; P07550; Am2.2-beta2AR cells, FAP receptor internalization, flow cytometry; response, % (no concentration beside the values); hit rate 0.43% among 340,000; AID 504454;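 active means response above a set limit, near 3 SD of response in nonfluorescent compounds, cut at about 42% in these data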
MC4R ag barr: agonists of human melanocortin 4 receptor (MC4R) beta-arrestin; P32245; U2OS MC4R beta-arrestin complementation, luminescence; percent of melanotan II response, DMSO zero; activation, % at 8.9 µM; hit rate 0.98% among 360,000; AID 540308;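 active means activation above a per-plate cutoff, the mean activation of sample wells on that plate plus 3 SD, cut at about 8% in these data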
Target sequence (P32245 whole entry, looked up): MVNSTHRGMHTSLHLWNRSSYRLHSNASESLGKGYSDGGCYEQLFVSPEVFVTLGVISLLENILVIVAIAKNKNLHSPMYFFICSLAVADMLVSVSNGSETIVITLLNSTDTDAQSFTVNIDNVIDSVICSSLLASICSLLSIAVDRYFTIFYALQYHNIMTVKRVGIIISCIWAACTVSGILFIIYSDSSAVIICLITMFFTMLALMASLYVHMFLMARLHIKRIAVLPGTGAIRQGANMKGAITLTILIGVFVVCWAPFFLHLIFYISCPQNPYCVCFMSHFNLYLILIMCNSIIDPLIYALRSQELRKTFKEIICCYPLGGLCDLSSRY
MC4R antagonist: human MC4R antagonism in cAMP assay. P32245. hit rate 0.48% among 360,000. inhibition, % at 6.5 µM. MC4R-expressing cells, MTII-stimulated cAMP, LANCE TR-FRET;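 active means inhibition above its plate's cutoff, the mean of tested wells on that plate plus 3 SD, cut at about 29% in these data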;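 further: 0% = Melanotan II alone and 100% = Melanotan II plus saturating MCL0020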
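material = U2OS cells stably expressing human melanocortin 4 receptor (MC4R) | also added = Melanotan II challenge | dosing = single nominal compound dose of 6.5 µM | detection = TR-FRET with Eu-cAMP and labeled anti-cAMP, 671 nm | replication = singlicate | timing = compound 30 min, challenge 1 h, detection 1 h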
PfGluPho inh: PfG6PD (Plasmodium falciparum) enzyme inhibition | inhibition, % at 20 µM | AID 504690 | PfGluPho enzyme, NADPH resazurin-diaphorase fluorescence | hit rate 0.78% among 350,000;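 active means inhibition reaching at least a set limit at 20 µM in the primary screen, cut at about 59% in these data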;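 further: 0% = DMSO wells with substrate and 100% = DMSO wells lacking glucose-6-phosphate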
ABHD5 PLIN5 PPI: ABHD5-PLIN5 protein interaction inhibition; Split G. princeps luciferase complementation, luminescence, 4 h; inhibition, % at 4 µM; Q00G26+Q8WTS1; hit rate 0.78% among 360,000;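 active means inhibition above the mean inhibition across every tested compound plus 3 SD, cut at about 22% in these data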;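 further: 0% = DMSO only wells and the 100% control is not disclosed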
PfGluPho conf: confirmation of Plasmodium falciparum G6PD inhibitors; shares compounds with PfGluPho inh; recombinant PfGluPho, NADPH-diaphorase-resazurin fluorescence; inhibition, % at 20 µM; hit rate 34% among 2,400; AID 504753;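 active means inhibition of at least 50% at 20 µM in any single replicate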;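 further: 0% = DMSO with substrate and 100% = DMSO lacking glucose-6-phosphate substrate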
Diaphorase 10uM: diaphorase inhibition or oxidation at 10 uM NADPH; diaphorase-coupled resazurin reduction, fluorescence, NADPH 10 uM; hit rate 39% among 820; shares compounds with PfGluPho inh; inhibition, % at 20 µM;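 active means average inhibition reaching 50% or more with the compound at 20 µM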;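 further: resorufin red fluorescence formed as diaphorase reduces resazurin using NADPH; 0% = DMSO with enzyme and 100% = DMSO without enzyme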
Diaph ctr 30uM: counter-screen for P. falciparum G6PD inhibitors: diaphorase inhibitors, oxidizers; inhibition, % at 20 µM; hit rate 29% among 820; shares compounds with PfGluPho inh; Diaphorase/resazurin coupled assay, resorufin fluorescence, 30 uM NADPH;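 active means inhibition averaging 50% or more, tested at 20 µM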;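 further: 0% = DMSO with enzyme and 100% = DMSO wells lacking diaphorase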
An asterisk follows results filed as active. Sampled rows, rich in hits. Any-hit rate of the full collection: about 3%.

`c1cncc(-c2nc3cc4ccccc4cc3[nH]2)c1` gave B2AR ag 11, MC4R ag barr -1, MC4R antagonist -10, PfGluPho inh 62*, ABHD5 PLIN5 PPI 3 and PfGluPho conf 17.
`CCC(C)(C)NC(=O)C(c1ccccc1F)N(C(=O)c1ccn[nH]1)c1ccccc1` (centres undefined) gave B2AR ag -1, MC4R ag barr 0, MC4R antagonist 4, PfGluPho inh -17 and ABHD5 PLIN5 PPI -3.
`O=C(Cc1ccccc1)Nc1ccc(C(=O)Nc2ccc(O)cc2)cc1` gave B2AR ag 3, MC4R ag barr 0, MC4R antagonist 1, PfGluPho inh 7 and ABHD5 PLIN5 PPI 3.
Screening COc1ccccc1/C=N/NC(=O)c1nnn(-c2nonc2N)c1-c1ccccc1 returned B2AR ag -1, MC4R ag barr -3, MC4R antagonist 1, PfGluPho inh 16 and ABHD5 PLIN5 PPI -3.
For CCCCOc1ccc(Cc2n[nH]c(=S)n2N)cc1 the results were B2AR ag -6, MC4R ag barr 1, MC4R antagonist 16, PfGluPho inh 61*, ABHD5 PLIN5 PPI -5, PfGluPho conf 50*, Diaphorase 10uM -20 and Diaph ctr 30uM -17.
Screening O=C(O)c1cc(O)c2c(c1)[C@H]([C@H]1c3cc(C(=O)O)cc(O)c3C(=O)c3c(O[C@@H]4O[C@H](CO)[C@@H](O)[C@H](O)[C@H]4O)cccc31)c1cccc(OC3O[C@H](CO)[C@@H](O)[C@H](O)[C@H]3O)c1C2=O (some centres undefined) returned B2AR ag 11, MC4R ag barr -2, MC4R antagonist -2, PfGluPho inh 71*, ABHD5 PLIN5 PPI 1 and PfGluPho conf 6.
For COc1ccc(N=C2S/C(=C\c3ccc(OCC(=O)O)cc3)C(=O)N2CCc2c[nH]c3ccccc23)cc1 the results were B2AR ag 16, MC4R ag barr -1, MC4R antagonist 13, PfGluPho inh 18 and ABHD5 PLIN5 PPI -2.
COc1ccc(S(=O)(=O)N(C)C[C@H]2Oc3ccc(NC(=O)c4ccncc4)cc3C(=O)N([C@H](C)CO)C[C@@H]2C)cc1 was read as B2AR ag -2, MC4R ag barr 0, MC4R antagonist 6, PfGluPho inh 15 and ABHD5 PLIN5 PPI 3.
Screening COc1cc(/C=C2\SC(c3ccccc3)=NC2=O)cc(Cl)c1O returned B2AR ag -3, MC4R ag barr -4, MC4R antagonist -7, PfGluPho inh 61*, ABHD5 PLIN5 PPI -13 and PfGluPho conf 46.
O=C(NC1CCCCCC1)c1ccc(Br)o1 was read as B2AR ag 2, MC4R ag barr -3, MC4R antagonist 14, PfGluPho inh 1 and ABHD5 PLIN5 PPI 3.
Screening c1ccc(-c2nc3cc4ccccc4cc3[nH]2)nc1 returned B2AR ag 3, MC4R ag barr -1, MC4R antagonist 1, PfGluPho inh 89*, ABHD5 PLIN5 PPI 4 and PfGluPho conf 37.
For COc1ccc(-n2c(NN)nc3sc4c(c3c2=O)CCCC4)cc1 the results were B2AR ag -2, MC4R ag barr -1, MC4R antagonist 11, PfGluPho inh 92*, ABHD5 PLIN5 PPI -3 and PfGluPho conf 29.
COc1cc(/C=C2\OC(=O)c3c(OC)cccc32)ccc1O was read as B2AR ag 5, MC4R ag barr 0, MC4R antagonist -7, PfGluPho inh 74*, ABHD5 PLIN5 PPI -4 and PfGluPho conf 14.
Screening CC(=O)Nc1ccccc1-c1nc2ccccc2nc1OCC(=O)c1ccc(Cl)cc1 returned B2AR ag 20, MC4R ag barr -2, MC4R antagonist 0, PfGluPho inh -5 and ABHD5 PLIN5 PPI -5.
`CC(=O)c1ccc(N2CCN(CC(=O)NCc3ccccc3)CC2)cc1` gave B2AR ag 1, MC4R ag barr 0, MC4R antagonist 3, PfGluPho inh -12 and ABHD5 PLIN5 PPI -7.
`CN(C)S(=O)(=O)c1ccc(Cl)c(NC(=O)C2CCN(S(=O)(=O)c3cccs3)CC2)c1` gave B2AR ag 1, MC4R ag barr 0, MC4R antagonist 5, PfGluPho inh 60*, ABHD5 PLIN5 PPI -6 and PfGluPho conf 31.
Screening COc1cc(C(=O)NCc2ccc(S(N)(=O)=O)cc2)ccc1OCC(=O)N1CCOCC1 returned B2AR ag -5, MC4R ag barr 0, MC4R antagonist 12, PfGluPho inh 3 and ABHD5 PLIN5 PPI 12.
Screening CCOC(=O)c1c(NC(=O)c2ccccc2Br)sc2c1CCc1ccccc1-2 returned B2AR ag 20, MC4R ag barr 1, MC4R antagonist 12, PfGluPho inh 64*, ABHD5 PLIN5 PPI -11 and PfGluPho conf 30.
COC1=CC(=O)C=C(OC)C1(O)CC(C)=O was read as B2AR ag 12, MC4R ag barr 0, MC4R antagonist 3, PfGluPho inh 68*, ABHD5 PLIN5 PPI 8, PfGluPho conf 54*, Diaphorase 10uM -7 and Diaph ctr 30uM -14.
Screening CCOC(=O)CN1C(=O)/C(=C/c2c(F)cccc2Cl)Oc2ccccc21 returned B2AR ag -6, MC4R ag barr -2, MC4R antagonist 7, PfGluPho inh 15 and ABHD5 PLIN5 PPI -7.
Screening O=C(CSc1ccc(Cl)cc1)N/N=C/c1ccc([N+](=O)[O-])o1 returned B2AR ag 24, MC4R ag barr -3, MC4R antagonist 9, PfGluPho inh 110*, ABHD5 PLIN5 PPI 1, PfGluPho conf 82*, Diaphorase 10uM 81* and Diaph ctr 30uM 66*.
For CC1=C(C(=O)N2CCCCCC2)CC(CC(=O)NC2CCCCC2)C(=O)N1Cc1ccc(C(C)(C)C)cc1 (centres undefined) the results were ABHD5 PLIN5 PPI -6.
For O=[N+]([O-])c1cc(S(=O)(=O)N2CCCC2)ccc1N/N=C/c1ccncc1 the results were B2AR ag 5, MC4R ag barr -1, MC4R antagonist -4, PfGluPho inh 7 and ABHD5 PLIN5 PPI 1.
Screening CC1=CN2C(=N)/C(=C/c3cn(CCCOc4ccccc4C)c4ccccc34)C(=O)N=C2S1 returned B2AR ag -11, MC4R ag barr -2, MC4R antagonist 2, PfGluPho inh 7 and ABHD5 PLIN5 PPI -1.
Screening COc1cnn(-c2ccc(Br)cc2)c(=O)c1SCc1ccccc1 returned B2AR ag -5, MC4R ag barr 3, MC4R antagonist 4, PfGluPho inh 17 and ABHD5 PLIN5 PPI -7.
O=C1C=C(N(CCO)Cc2ccccc2)c2ccccc2C1=O was read as B2AR ag 20, MC4R ag barr -1, MC4R antagonist 2, PfGluPho inh 71*, ABHD5 PLIN5 PPI -14 and PfGluPho conf 46.
COc1ccc2c(c1)CC/C(=C/c1ccncc1)C2=O was read as B2AR ag 8, MC4R ag barr 1, MC4R antagonist 2, PfGluPho inh -3 and ABHD5 PLIN5 PPI 8.
For C=CCSc1nc2sc3c(c2c(=O)n1CC)CCc1ccccc1-3 the results were B2AR ag -4, MC4R ag barr -2, MC4R antagonist 7, PfGluPho inh 84*, ABHD5 PLIN5 PPI -2, PfGluPho conf 51*, Diaphorase 10uM -16 and Diaph ctr 30uM -1.
